Measured values taken from ChEMBL document CHEMBL1149660, “Identification and characterization of novel sodium/potassium-ATPase inhibitors by virtual screening of a compound database” (Bioorg Med Chem, 2007).
Activity calls are given as the source filed them. The calls are words filed in the database; no cut-off is given here.

Experiments:
Sus scrofa [1] = organism: Sus scrofa; test: (§1) Inhibition of Na/K-ATPase in porcine cerebral cortex; assay type: tissue-based
Procedure, shortened: (§2)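 Coupled pyruvate kinase/lactate dehydrogenase assay using lyophilized porcine cerebral cortex Na/K-ATPase. The enzyme was preincubated at 37 °C for at least 30 min (or overnight at room temperature first, in some cases) with 10–14 inhibitor concentrations. Reactions were started with 5 mM ATP. NADH oxidation was followed at 340 nm for 5 min. IC50 came from the inhibition curves; relative potency is the IC50 divided by ouabain's IC50.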

[2] = as §1; assay type: tissue-based, Sus scrofa; procedure, shortened: as §2
Sus scrofa [3] = organism: Sus scrofa; test: Inhibition of Na/K-ATPase in porcine cerebral cortex relative to ouabain; assay type: tissue-based; procedure, shortened: as §2

SMILES | Activity (Sus scrofa [1]) | IC50 [2] [nM] | Activity (Sus scrofa [3])
CC(C)(O)[C@H]1CC[C@@](C)([C@H]2[C@@H](O)C[C@@]3(C)[C@@H]4C[C@H](O)C5C(C)(C)[C@@H](O[C@@H]6O[C@H](CO)[C@@H](O)[C@H](O)[C@H]6O)CC[C@@]56C[C@@]46CC[C@]23C)O1 (some centres not stated) | inactive | – | –
C[C@]12CC[C@@H](O)C[C@@H]1[C@@H](O)C[C@H]1[C@H]2CC[C@]2(C)[C@@H]([C@@]3(C)CO3)CC[C@]12C | inactive | – | –
CC(=O)OCC(=O)[C@@]1(OC(C)=O)CC[C@H]2[C@@H]3CC[C@H]4C[C@H](OC(C)=O)CC[C@]4(C)[C@H]3CC[C@@]21C | inactive | – | –
C[C@H]1CCC([C@@H](C)[C@H]2CC[C@@H]3[C@@H]2CC[C@H]2[C@H]3CC(=O)[C@H]3C[C@@H](O)CC[C@@]32C)=NC1 | – | 143000 | 305
CC1OC(O[C@H]2CC[C@]3(/C=N/CCc4ccc(O)cc4)[C@H]4CC[C@]5(C)[C@@H](C6=CC(=O)OC6)CC[C@]5(O)[C@@H]4CC[C@]3(O)C2)CC(O)C1O (some centres not stated) | – | 2640 | 4.92
C[C@H]1O[C@@H](O[C@H]2CC[C@]3(C=O)[C@H]4CC[C@]5(C)[C@@H](C6=CC(=O)OC6)CC[C@]5(O)[C@@H]4CC[C@]3(O)C2)C[C@H]2OC(C)(C)O[C@@H]12 | – | 14.6 | 0.031
C[C@]12CC[C@H]3[C@@H](CC[C@]4(O)C[C@@H](O)CC[C@]34/C=N/C34CC5CC(CC(C5)C3)C4)[C@@]1(O)CC[C@@H]2C1=CC(=O)OC1 | – | 313 | 0.668
C[C@@H]1C[C@@H]2O[C@]3(C[C@@]4(C)[C@@H]5[C@@H](O)C[C@H]6C(C)(C)[C@@H](O[C@H]7OC[C@H](O)[C@@H](O)[C@@H]7O)CC[C@@]67C[C@@]57CC[C@]4(C)[C@@H]13)O[C@@H]2C(C)(C)O | inactive | – | –
C[C@]12CC[C@H]3[C@@H](CC[C@]4(O)C[C@@H](OC(=O)c5cccnc5)CC[C@]34C=O)[C@@]1(O)CC[C@@H]2C1=CC(=O)OC1 | – | 443 | 0.944
CO[C@H]1[C@H](O)[C@H](O[C@H]2CC[C@@]3(C=O)[C@@H](CC[C@@H]4[C@H]3CC[C@]3(C)[C@@H](c5ccc(=O)oc5)CC[C@]43O)C2)O[C@@H](C)[C@@H]1O | – | 55.6 | 0.118
C[C@H]1O[C@@H](O[C@H]2CC[C@]3(C=O)[C@H]4CC[C@]5(C)[C@@H](C6=COC(=O)C6)CC[C@]5(O)[C@@H]4CC[C@]3(O)C2)C[C@@H]2OC3(CCCCC3)O[C@@H]21 | – | 409 | 0.872
C[C@]12CC[C@H]3[C@@H](CC[C@]4(O)C[C@@H](O)CC[C@]34/C=N/Nc3ccccc3)[C@@]1(O)CC[C@@H]2C1=CC(=O)OC1 | – | 4230 | 7.89
C[C@H]1O[C@@H](O[C@H]2CC[C@]3(C=O)[C@H]4CC[C@]5(C)[C@@H](C6=CC(=O)OC6)CC[C@]5(O)[C@@H]4CC[C@]3(O)C2)C[C@H](O)[C@@H]1O[C@@H]1OC[C@@H](O)[C@H](O)[C@H]1O | – | 160 | 0.341
